Assay results published in ChEMBL document CHEMBL2440043, “Synthesis and structure-activity relationship of 2-phenyliminochromene derivatives as inhibitors for aldo-keto reductase (AKR) 1B10” (Bioorg Med Chem, 2013).

Experiments:
[1] = molecular target: T1, Aldo-keto reductase family 1 member B1 (Homo sapiens, UniProt P15121); test: Inhibition of human recombinant N-terminal His6-tagged AKR1B1 expressed in Escherichia coli by fluorescence assay in presence of NADPH
[2] = molecular target: T2, Aldo-keto reductase family 1 member B10 (Homo sapiens, UniProt O60218); test: Inhibition of human recombinant N-terminal His6-tagged AKR1B10 expressed in Escherichia coli by fluorescence assay in presence of NADPH
Target sequence in this assay (O60218 whole entry): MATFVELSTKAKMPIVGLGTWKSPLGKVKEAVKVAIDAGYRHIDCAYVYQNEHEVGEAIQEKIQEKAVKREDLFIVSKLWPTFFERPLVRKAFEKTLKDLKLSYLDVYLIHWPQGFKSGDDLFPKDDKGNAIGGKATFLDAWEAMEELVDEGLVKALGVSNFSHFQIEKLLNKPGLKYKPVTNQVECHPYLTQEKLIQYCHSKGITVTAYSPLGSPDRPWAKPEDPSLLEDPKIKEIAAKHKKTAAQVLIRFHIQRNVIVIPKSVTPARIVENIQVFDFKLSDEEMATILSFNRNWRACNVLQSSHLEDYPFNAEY

[3] = molecular target: T1, Aldo-keto reductase family 1 member B1; test: Inhibition of human recombinant N-terminal His6-tagged AKR1B1 expressed in Escherichia coli at 10000 nM by fluorescence assay in presence of NADPH
[4] = molecular target: T2, Aldo-keto reductase family 1 member B10; test: Inhibition of human recombinant N-terminal His6-tagged AKR1B10 expressed in Escherichia coli at 10000 nM by fluorescence assay in presence of NADPH
Target sequence in this assay (O60218 whole entry, looked up): as the sequence (O60218 whole entry) above

[5] = molecular target: Aldo-keto reductase family 1 member B10 (Homo sapiens, UniProt O60218, W220Y); test: Competitive inhibition of human recombinant AKR1B10 W220Y mutant expressed in Escherichia coli using geraniol as substrate by double-reciprocal plot analysis in presence of NADP+
In short: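 Trp220Tyr mutant purified from E. coli; geraniol oxidation with saturating NADP⁺ (0.25 mM) at 25 °C, followed by NADPH fluorescence (ex 340 nm, em 455 nm). Five geraniol levels (50–800 μM) were tested at three inhibitor concentrations. Ki came from slope and intercept replots of double-reciprocal plots; mean of at least three determinations.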

[6] = molecular target: Aldo-keto reductase family 1 member B10 (Homo sapiens, UniProt O60218, Q303S); test: Competitive inhibition of human recombinant AKR1B10 Q303S mutant expressed in Escherichia coli using geraniol as substrate by double-reciprocal plot analysis in presence of NADP+
In short: (§1)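 Purified enzyme from E. coli, assayed by NADP⁺-linked geraniol oxidation at 25 °C. NADPH formation was read by fluorescence (ex 340 nm, em 455 nm). NADP⁺ was saturating at 0.25 mM, with five geraniol concentrations (25–200 μM) and three inhibitor concentrations. Ki came from replots of the slopes and intercepts of double-reciprocal plots; mean of at least three determinations.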

[7] = molecular target: T2, Aldo-keto reductase family 1 member B10; test: Competitive inhibition of wild-type human recombinant N-terminal His6-tagged AKR1B10 expressed in Escherichia coli using geraniol as substrate by double-reciprocal plot analysis in presence of NADP+; in short: as §1
Target sequence in this assay (O60218 whole entry): as above

Aldo-keto reductase family 1 member B10 (Homo sapiens, UniProt O60218, Q303S), sequence (O60218 whole entry Q303S): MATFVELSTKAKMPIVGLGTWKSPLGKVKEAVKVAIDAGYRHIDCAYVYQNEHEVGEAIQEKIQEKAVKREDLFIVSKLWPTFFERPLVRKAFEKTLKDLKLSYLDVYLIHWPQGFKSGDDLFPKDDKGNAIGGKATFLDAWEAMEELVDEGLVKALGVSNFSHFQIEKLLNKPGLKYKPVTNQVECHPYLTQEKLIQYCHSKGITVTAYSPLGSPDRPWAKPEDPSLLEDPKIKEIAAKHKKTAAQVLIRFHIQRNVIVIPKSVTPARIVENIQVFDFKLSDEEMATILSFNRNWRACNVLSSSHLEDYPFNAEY
Aldo-keto reductase family 1 member B10 (Homo sapiens, UniProt O60218, W220Y), sequence (O60218 whole entry W220Y): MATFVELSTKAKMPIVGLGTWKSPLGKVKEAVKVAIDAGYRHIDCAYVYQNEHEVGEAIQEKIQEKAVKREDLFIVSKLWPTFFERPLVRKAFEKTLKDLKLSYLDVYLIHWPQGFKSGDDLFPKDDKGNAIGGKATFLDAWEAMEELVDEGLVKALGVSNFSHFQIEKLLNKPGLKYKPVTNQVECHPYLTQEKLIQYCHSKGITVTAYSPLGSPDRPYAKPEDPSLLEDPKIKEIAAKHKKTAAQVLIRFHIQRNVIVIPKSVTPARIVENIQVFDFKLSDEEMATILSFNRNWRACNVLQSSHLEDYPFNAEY

| SMILES | IC50 [1] [nM] | IC50 [2] [nM] | further results |
| --- | --- | --- | --- |
| COc1ccc(/N=c2\oc3cc(O)ccc3cc2C(=O)NCCO)cc1 | 20 | 11 | – |
| COc1ccc(/N=c2\oc3cc(O)ccc3cc2C(=O)NC2CCCCC2)cc1 | 27 | 11 | – |
| O=C(O)Cc1ccc(/N=c2\oc3cc(O)ccc3cc2C(=O)Nc2ccccn2)cc1 | 20 | 13 | – |
| COc1ccc(/N=c2\oc3ccc(O)cc3cc2C(=O)Nc2ccccn2)cc1 | > 10000 | > 10000 | inhibition [3]: < 30%; inhibition [4]: < 30% |
| COc1ccc(/N=c2\oc3cc(O)ccc3cc2C(=O)NCCCO)cc1 | 29 | 8.8 | – |
| O=C(Nc1ccccn1)c1cc2ccc(O)cc2o/c1=N\c1ccccc1 | 34 | 12 | – |
| O=C(Nc1ccccn1)c1cc2ccc(O)cc2o/c1=N\c1ccc(Br)cc1 | 25 | 14 | – |
| COc1ccc(/N=c2\oc3ccccc3cc2C(=O)Nc2ccccn2)cc1 | – | – | inhibition [3]: < 30% |
| O=C(O)c1ccc(/N=c2\oc3cc(O)ccc3cc2C(=O)Nc2ccccn2)cc1 | 19 | 7.6 | – |
| O=C(Nc1ccccn1)c1cc2ccc(O)cc2o/c1=N\c1ccc(I)cc1 | 12 | 13 | – |

The next lines start with results.

| IC50 [1] [nM] | IC50 [2] [nM] | SMILES | further results |
| --- | --- | --- | --- |
| 28 | 18 | CCCCNC(=O)c1cc2ccc(O)cc2o/c1=N\c1ccc(OC)cc1 | – |
| 24 | 6.8 | O=C(Nc1ccccn1)c1cc2ccc(O)cc2o/c1=N\c1ccc(O)cc1 | – |
| > 10000 | – | COc1ccc(/N=c2\oc3cccc(O)c3cc2C(=O)Nc2ccccn2)cc1 | inhibition [3]: < 30% |
| 28 | 16 | COc1ccc(/N=c2\oc3cc(O)ccc3cc2C(=O)NCC(C)C)cc1 | – |
| 24 | 4.7 | COc1ccc(/N=c2\oc3cc(O)ccc3cc2C(=O)NCc2ccccc2)cc1 | Ki [5]: 51 nM; Ki [6]: 3.8 nM; Ki [7]: 1.3 nM |
| > 10000 | > 10000 | COc1ccc(/N=c2\oc3c(O)cccc3cc2C(=O)Nc2ccccn2)cc1 | inhibition [3]: < 30%; inhibition [4]: < 30% |
| 6.7 | 9.7 | COc1ccc(/N=c2\oc3cc(O)ccc3cc2C(=O)NC(C)C)cc1 | – |
| 26 | 8.6 | Cc1ccc(/N=c2\oc3cc(O)ccc3cc2C(=O)Nc2ccccn2)cc1 | – |
